{
  "source": "ChEMBL document CHEMBL1137012",
  "about": "“Structural optimization and biological evaluation of 2-substituted 5-hydroxyindole-3-carboxylates as potent inhibitors of human 5-lipoxygenase” (J Med Chem, 2009)",
  "key": {"[1]": {"system": "Neutrophil", "assay": "Inhibition of […]-induced translocation of 5-lipoxygenase from cytosol to perinuclear region in human neutrophils at 0.1 uM to 10 uM by Western blot", "format": "functional, cell-based"}, "[2]": {"system": "Rattus norvegicus", "assay": "Antiinflammatory activity against lambda carrageenan-induced pleurisy in Wistar Han rat assessed as reduction in exudate volume at 4 mg/kg, ip administered 30 mins before carrageenan challenge measured after 4 hrs by trypan blue staining", "format": "functional", "set-up": "scale not given: the % may be the effect or the level left", "conditions": "route intraperitoneal", "method_in_brief": "(§1)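 Male Wistar Han rats (220-230 g; n = 10 per group) received compound ip, or vehicle (DMSO 4%), 30 min before intrapleural λ-carrageenan under anaesthesia. After 4 h, exudate was collected and its volume measured. Leukocytes were counted by light microscopy after trypan blue staining. LTB4 was measured by EIA (ng/rat). Data are mean ± SE.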"}, "[3]": {"system": "Neutrophil", "assay": "Inhibition of […]-induced translocation of 5-lipoxygenase from cytosol to perinuclear region in human neutrophils at 100 uM by Western blotblot", "format": "functional, cell-based"}, "[4]": {"system": "Rattus norvegicus", "assay": "Antiinflammatory activity against lambda carrageenan-induced pleurisy in Wistar Han rat assessed as reduction in LTB4 levels at 4 mg/kg, ip before carrageenan challenge measured after 4 hrs by EIA", "format": "functional", "set-up": "scale not given: the % may be the effect or the level left", "conditions": "route intraperitoneal", "method_in_brief": "as §1"}, "[5]": {"system": "Rattus norvegicus", "assay": "Antiinflammatory activity against lambda carrageenan-induced pleurisy in Wistar Han rat assessed as reduction in inflammatory cell number at 4 mg/kg, ip administered 30 mins before carrageenan challenge measured after 4 hrs by trypan blue staining", "format": "functional", "set-up": "scale not given: the % may be the effect or the level left", "conditions": "route intraperitoneal", "method_in_brief": "as §1"}, "[6]": {"system": "Rattus norvegicus", "assay": "Antiinflammatory activity against lambda carrageenan-induced pleurisy in Wistar Han rat assessed as reduction in LTB4 level at 10 mg/kg, ip administered 30 mins before carrageenan challenge measured after 4 hrs by EIA", "format": "functional", "set-up": "scale not given: the % may be the effect or the level left", "conditions": "route intraperitoneal", "method_in_brief": "as §1"}, "[7]": {"system": "Rattus norvegicus", "assay": "Antiinflammatory activity against lambda carrageenan-induced pleurisy in Wistar Han rat assessed as reduction in cellular infiltration at 10 mg/kg, ip administered 30 mins before carrageenan challenge measured after 4 hrs by trypan blue staining", "format": "functional", "set-up": "scale not given: the % may be the effect or the level left", "conditions": "route intraperitoneal", "method_in_brief": "as §1"}, "[8]": {"system": "Rattus norvegicus", "assay": "Antiinflammatory activity against lambda carrageenan-induced pleurisy in Wistar Han rat assessed as reduction in exudate volume at 10 mg/kg, ip administered 30 mins before carrageenan challenge measured after 4 hrs by trypan blue staining", "format": "functional", "set-up": "scale not given: the % may be the effect or the level left", "conditions": "route intraperitoneal", "method_in_brief": "as §1"}},
  "note": "Activity calls are given as the source filed them. The rule behind the calls is not given here.",
  "data": [
    {"compound": "CC(C)c1ccc2c(c1)c(SC(C)(C)C)c(CC(C)(C)C(=O)O)n2Cc1ccc(Cl)cc1", "values": [
      {"measurement": "Activity", "setting": "[1]", "value": "inactive"}
    ]},
    {"compound": "CCOC(=O)c1c(Cc2cccc(Cl)c2)[nH]c2c1cc(O)c1ccccc12", "values": [
      {"measurement": "Activity", "setting": "[2]", "value": 77, "unit": "%"},
      {"measurement": "Activity", "setting": "[3]", "value": "inactive"},
      {"measurement": "Activity", "setting": "[4]", "value": 49, "unit": "%"},
      {"measurement": "Activity", "setting": "[5]", "value": 40, "unit": "%"}
    ]},
    {"compound": "CC(c1cc2ccccc2s1)N(O)C(N)=O", "note": "(stereo not drawn) [ZILEUTON]", "values": [
      {"measurement": "Activity", "setting": "[6]", "value": 66, "unit": "%"},
      {"measurement": "Activity", "setting": "[7]", "value": 41, "unit": "%"},
      {"measurement": "Activity", "setting": "[8]", "value": 77, "unit": "%"}
    ]}
  ]
}
